Assay outcomes deposited in PubChem BioAssay by several laboratories.
A selection: hits, their analogues and other compounds. The true share with any hit is near 2.5%.
Exocytosis inh = lytic granule exocytosis inhibition. inhibition, % at 10 µM. TALL-104 LAMP-1 surface exposure, flow cytometry; cells stimulated with thapsigargin and PMA. actives 0.66% (n = 360,000). AID 651702;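 active means inhibition above about 55%, limit read from the data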
Bfl-1 A1 inh = inhibitors of the anti-apoptotic protein A1, read as caspase activation; caspase activation, % (concentration not given with the values); actives 0.066% (n = 330,000); MEF A1-2A-BIM cells, Caspase-Glo 3/7 luminescence, 3 h; percent of clofoctol response, vehicle zero; AID 2462;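 active means over half of replicate activation scores above 10%, or exactly half above 10 with the replicate mean above 10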
sPLA2-III inh = Blocks human group III sPLA2 activity. Q9NZ20. QFRET BODIPY PC-A2 liposome hydrolysis, fluorescence. inhibition, % at 12.2 µM. actives 0.56% (n = 370,000);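 active means inhibition above mean plus 3 SD of compounds lying within the high and low control bounds, cut at about 19% in these data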
MC4R antag cAMP = blocks human MC4R cAMP signaling; MC4R-expressing cells, MTII-stimulated cAMP, LANCE TR-FRET; inhibition, % at 6.5 µM; actives 0.48% (n = 360,000);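 active means inhibition above its plate's cutoff, the mean of tested wells on that plate plus 3 SD, cut at about 29% in these data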
Target sequence (P32245 whole entry, looked up): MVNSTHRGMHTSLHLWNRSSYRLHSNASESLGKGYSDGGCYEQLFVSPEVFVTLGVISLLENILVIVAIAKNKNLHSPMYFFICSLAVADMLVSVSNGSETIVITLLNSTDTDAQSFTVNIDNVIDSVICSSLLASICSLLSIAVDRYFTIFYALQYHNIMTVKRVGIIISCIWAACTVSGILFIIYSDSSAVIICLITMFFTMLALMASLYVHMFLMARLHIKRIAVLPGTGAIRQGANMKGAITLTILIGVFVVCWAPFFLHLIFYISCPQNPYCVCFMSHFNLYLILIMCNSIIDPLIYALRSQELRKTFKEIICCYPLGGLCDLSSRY
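Assay system: U2OS cells stably expressing human melanocortin 4 receptor (MC4R) / Dosing: 6.5 µM / Timing: compound 30 min, challenge 1 h, detection 1 h / Measured by: Eu-cAMP/anti-cAMP TR-FRET, emission 671 nm / Replicates: singlicate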
MC4R barr agon = activates human MC4R beta-arrestin recruitment. U2OS MC4R beta-arrestin complementation, luminescence; percent of melanotan II response, DMSO zero. activation, % at 8.9 µM. actives 0.98% (n = 360,000). AID 540308;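 active means activation above a per-plate cutoff, the mean activation of sample wells on that plate plus 3 SD, cut at about 8% in these data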
NTR1 ag = agonists of human neurotensin receptor NTR1 | P30989 | NTR1-U2OS beta-arrestin-GFP spot imaging, agonist mode | activation, % at 20 µM | actives 0.17% (n = 330,000) | AID 493036;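 active means activation at or above 40% of the spot to cytoplasm intensity ratio, with at least 20 cells analyzed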
Exocytosis CP01 = blocks lytic granule exocytosis; shares compounds with Exocytosis inh; TALL-104 cells, LAMP-1 externalization, flow cytometry; stimulated with PMA plus thapsigargin; inhibition, % at 10 µM; actives 11% (n = 1,500); in the data active means inhibition above about 60%
Large screens that a line does not name were inactive (follow-up assays come after a bar, where shown).

COC(=O)[C@H](Cc1c[nH]c2ccccc12)NC(=O)Cc1c[nH]c2ccccc12	Exocytosis inh 65.6 | Exocytosis CP01 inactive
N#Cc1cn(CCCOc2ccccc2)c2ccccc12	Exocytosis inh 67.2 | Exocytosis CP01 inactive
CN(C)CCCn1c2c3ccccc3ccc2c2oc(=O)c3ccccc3c21	Exocytosis inh 56.3 (no result: Bfl-1 A1 inh, NTR1 ag) | Exocytosis CP01 inactive
CN(C)c1ccc(/C=C/c2ccc3ccccc3n2)cc1	none (no result: sPLA2-III inh, NTR1 ag)
Cc1ccc(CNC(=O)C2CC(c3cccc(F)c3)=NO2)cc1 (stereo unspecified)	Exocytosis inh 72.4 | Exocytosis CP01 inactive
O=C1ON=C(c2ccccc2)/C1=C/c1ccc(-c2ccccc2[N+](=O)[O-])o1	Exocytosis inh 69.5, MC4R antag cAMP 31.7 (no result: NTR1 ag) | Exocytosis CP01 99.4
CC(CCc1ccccc1)NC(=O)CN1CCOc2ccccc21 (stereo unspecified)	none
Oc1ccc(-c2csc(Nc3ccc4c(c3)OCO4)n2)c(O)c1	none (no result: Bfl-1 A1 inh, NTR1 ag)
CCOc1cc(CNCCc2ccc(S(N)(=O)=O)cc2)ccc1OCc1ccccc1	none (no result: NTR1 ag)
Cc1ccc(Cl)cc1N1CCN(S(=O)(=O)c2ccc3[nH]c(=O)c(=O)[nH]c3c2)CC1	none
Nc1nc2c(ncn2[C@@H]2O[C@H](C(=O)NCCCc3ccccc3)[C@@H](O)[C@H]2O)c(=O)[nH]1	none (no result: Exocytosis inh, Bfl-1 A1 inh, MC4R antag cAMP, MC4R barr agon, NTR1 ag)
C=CCc1ccc(OCC(O)CN2CCC(Cc3ccccc3)CC2)c(OC)c1 (stereo unspecified)	Exocytosis inh 56.1 | Exocytosis CP01 inactive
CCC(=O)c1ccccc1OCCCN1CCC(Cc2ccccc2)CC1	Exocytosis inh 65.0 | Exocytosis CP01 inactive
C/C=C/c1ccc(OCCOCCNCc2ccccc2)c(OC)c1	Exocytosis inh 69.8 | Exocytosis CP01 inactive
CCOC(=O)Cc1nc(N2CCN(CCO)CC2)c2c(C)c(C(=O)OCC)sc2n1	none (no result: Exocytosis inh, Bfl-1 A1 inh, MC4R antag cAMP, MC4R barr agon, NTR1 ag)
COC(=O)C(Cc1c[nH]c2ccccc12)NC(=O)C(=O)c1c[nH]c2ccccc12 (stereo unspecified)	Exocytosis inh 59.0 | Exocytosis CP01 inactive
O=C(Cn1cc(C(=O)C2CC2)c2ccccc21)NCc1ccc2c(c1)OCO2	none
CCC(CC)C(=O)Nc1ccc(Sc2ccc([N+](=O)[O-])cc2)cc1	Exocytosis inh 55.6 | Exocytosis CP01 inactive
Cc1ccc(C)c(N2CCN(CCCNC(=O)CCn3c(=O)c4cccn4c4cccnc43)CC2)c1	none
CN(C)CC(O)COC(c1ccc(Cl)cc1)c1ccc(Cl)cc1 (stereo unspecified)	Exocytosis inh 66.1 | Exocytosis CP01 inactive
COC(=O)c1cc2c(c3c4cc(OC)ccc4n(S(=O)(=O)c4cccc(C)c4)c13)C(=O)N(Cc1ccccc1OC)C2	none (no result: Exocytosis inh, Bfl-1 A1 inh, MC4R antag cAMP, MC4R barr agon, NTR1 ag)
C[N+]1=C(N)NC2=C3CCCCC3n3c(=O)n(-c4ccccc4)c(=O)n3C2C1 (stereo unspecified)	none (no result: Exocytosis inh, Bfl-1 A1 inh, MC4R antag cAMP, MC4R barr agon, NTR1 ag)
COc1ccc(NC(=O)CN(c2ccc(OC)c(Cl)c2)S(=O)(=O)c2ccccc2)cc1	Exocytosis inh 56.3 | Exocytosis CP01 inactive
COc1cc(CN2CCCC(CO)(Cc3cccc(Cl)c3)C2)cc2c1OCO2 (stereo unspecified)	none
CN1CCN(c2ccc(NC(=O)c3cccc(OCc4ccccc4)c3)cc2)CC1	Exocytosis inh 58.3 | Exocytosis CP01 inactive
COCCCNC(=S)N1CCN(c2nc(C)nc3sc4c(c23)CCCC4)CC1	Exocytosis inh 66.5 | Exocytosis CP01 inactive
O=C(NCc1ccc2c(c1)OCO2)C12CN(Cc3ccccc3)CC1C(c1cccc([N+](=O)[O-])c1)=NO2 (stereo unspecified)	Exocytosis inh 100.1 | Exocytosis CP01 inactive
COc1cc(C2C3=C(Nc4nc(N)[nH]c(=O)c42)c2ccccc2C3=O)ccc1O (stereo unspecified)	none
CCOC(=O)N1CCN(S(=O)(=O)c2ccc(C(=O)Nc3nc4ccccc4s3)cc2)CC1	Exocytosis inh 100.1 | Exocytosis CP01 inactive
CCOC(=O)c1c(CSc2ccccc2)n(C)c2ccc(O)c(CN3CCN(C)CC3)c12	Exocytosis inh 59.1 | Exocytosis CP01 inactive
Cc1ccc(Cn2cc(COC(=O)N3CCOCC3)nn2)cc1	none (no result: Exocytosis inh, Bfl-1 A1 inh, MC4R antag cAMP, MC4R barr agon, NTR1 ag)
CCOC(=O)N1CCN(S(=O)(=O)c2ccc(C(=O)N(CCCN(C)C)c3nc4ccc(CC)cc4s3)cc2)CC1	Exocytosis inh 62.3 | Exocytosis CP01 inactive
COC(=O)C1C(c2ccccc2)C(C(=O)OCc2ccco2)C1c1ccccc1 (stereo unspecified)	Exocytosis inh 69 (no result: sPLA2-III inh) | Exocytosis CP01 inactive
O=C(CSc1nc2ccccc2s1)N1c2ccccc2Sc2ccccc21	Exocytosis inh 62.5 | Exocytosis CP01 inactive
COC(=O)c1cccc(-n2c(C)cc(O)cc2=O)c1	none (no result: Exocytosis inh, Bfl-1 A1 inh, MC4R antag cAMP, MC4R barr agon, NTR1 ag)
Cc1ccc(Cl)cc1-c1cc(C(=O)NCc2ccc(C(F)(F)F)cc2)[nH]n1	Exocytosis inh 96.2 (no result: Bfl-1 A1 inh, NTR1 ag) | Exocytosis CP01 102.6
Cc1cc(-c2ccccc2)nc(N/N=C/c2ccc(O)cc2)n1	none (no result: Bfl-1 A1 inh)
Cc1cnc(C(=O)OCC(=O)NCCc2ccccc2)cn1	Exocytosis inh 109.6 | Exocytosis CP01 inactive
O=C(CCN1CCCCC1)c1ccc2c(c1)OCO2	Exocytosis inh 79.9 | Exocytosis CP01 inactive
O=C(CN1C(=O)/C(=C\c2ccccc2Br)Oc2ccccc21)NCCCN1CCOCC1	none
CCCNC(=O)Cn1sc2nc(C)cc(C)c2c1=O	Exocytosis inh 58.3 | Exocytosis CP01 103.0
O=C(O)CC(Cc1ccccc1)c1ccc2c(c1)OCO2 (stereo unspecified)	none
Cc1cc(C)c2nc(C)cc(N/N=C/c3ccc(O)cc3)c2c1	Exocytosis inh 86.8 | Exocytosis CP01 101.2
CC(C)(C)NC(=O)N1CCC(CO)(Cc2ccccc2Cl)CC1	none
Cc1cc(N2CCN(C(=O)OC(C)(C)C)C[C@@H]2C)ccc1N1CCN(Cc2ccccc2)[C@H](C)C1	none (no result: Exocytosis inh, Bfl-1 A1 inh, MC4R antag cAMP, MC4R barr agon, NTR1 ag)
O=C(O)c1ccccc1C(=O)Nc1ccccc1NC(=O)c1ccccc1C(=O)O	none
O=C(OC(C(=O)Nc1ccc(Cl)cc1C(F)(F)F)c1ccccc1)c1c(Cl)cccc1Cl (stereo unspecified)	none
c1ccc(CCC2Cc3ccccc3N2)cc1 (stereo unspecified)	none
CCOC(=O)C1Nc2c(cc(C(F)(F)F)cc2[N+](=O)[O-])C2c3ccccc3CC12 (stereo unspecified)	Exocytosis inh 76.4 | Exocytosis CP01 inactive
Cc1cccc(CN2CCC(C(=O)Nc3cccc(-c4cccc(F)c4)c3)CC2)n1	Exocytosis inh 61.8 | Exocytosis CP01 inactive
CCN(CC)C(=O)CC[C@H]1CC[C@]2(CCCN(Cc3ccc(N(C)C)cc3)C2)O1	none (no result: Exocytosis inh, Bfl-1 A1 inh, MC4R antag cAMP, MC4R barr agon, NTR1 ag)
COC(=O)[C@H](Cc1ccccc1)N[C@H](c1ccc(OC)cc1)[C@@H](O)Cc1ccccc1	none (no result: Exocytosis inh, Bfl-1 A1 inh, MC4R antag cAMP, MC4R barr agon, NTR1 ag)
COCCCN1C(=O)[C@H](CC(=O)N2CCOCC2)[C@]2(C(=O)OC)CCCCC=C12	none (no result: Exocytosis inh, Bfl-1 A1 inh, MC4R antag cAMP, MC4R barr agon, NTR1 ag)
Cc1sc2nc(C)n(/N=C/c3ccc(O)cc3O)c(=O)c2c1C	none
